The entries come from a sample that favours hits as a whole.
RORa inhibitor = blocks the human nuclear receptor RORA. P35398. CHO-K1 Gal4-RORA LBD luciferase reporter, luminescence. inhibition, % at 10 µM. actives 0.43% (n = 65,000). AID 561;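 active = inhibition above the mean of all tested compounds plus 3 SD, cut at about 52% in these data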
Target sequence (P35398 whole entry, looked up, the tested form may be a part): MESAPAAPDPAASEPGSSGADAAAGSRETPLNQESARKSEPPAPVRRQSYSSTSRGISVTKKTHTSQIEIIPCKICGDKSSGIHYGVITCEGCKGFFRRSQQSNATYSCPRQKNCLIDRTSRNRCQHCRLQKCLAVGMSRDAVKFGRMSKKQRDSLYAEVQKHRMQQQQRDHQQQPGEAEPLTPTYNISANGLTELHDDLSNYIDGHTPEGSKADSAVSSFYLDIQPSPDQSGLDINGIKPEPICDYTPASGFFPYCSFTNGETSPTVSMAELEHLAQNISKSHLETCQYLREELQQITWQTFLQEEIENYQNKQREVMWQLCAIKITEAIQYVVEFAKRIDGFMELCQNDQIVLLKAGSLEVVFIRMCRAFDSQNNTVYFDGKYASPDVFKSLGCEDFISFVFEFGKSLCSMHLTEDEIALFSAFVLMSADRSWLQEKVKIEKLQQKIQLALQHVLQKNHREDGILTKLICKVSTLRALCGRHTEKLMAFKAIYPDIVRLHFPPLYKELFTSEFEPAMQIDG
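Test system: CHO-K1 cells with Gal4-hRORA LBD fusion and pG5-luc reporter / Compound: single concentration per compound, 10 µM final / Schedule: 20 h compound treatment, 37 °C / Signal: luminescence from basal luciferase reporter expression / Read-out: % inhibition / Control set: mock-transfected cells as 100%, +RORA DMSO cells as 0% / Replicates: tested once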
Large screens that a line does not name were inactive.

O=C(Nc1ccc2c(c1)ncn2C1CCCCC1)c1ccco1	none
CCOC(=O)c1[nH]c(C)c(C(=O)Nc2cccc(Cl)c2C)c1C	none
Cc1cc(C(F)(F)F)c2c(N)c(C(=O)Nc3cc(C)on3)sc2n1	none
COC(=O)c1ccc(CSc2nc3scc(-c4cccs4)c3c(=O)[nH]2)o1	none
COc1ccccc1-c1nn2c(C(F)(F)F)nnc2s1	none
CC1(C)OC(=O)N(c2cccnc2)C1(C)O (configuration not stated)	none
O=C(C1CCC(=O)N1Cc1ccccc1Cl)N1CCN(c2cccc(Cl)c2)CC1 (configuration not stated)	none
Cc1csc(SCc2ccccc2C(=O)O)n1	none
COc1ccc(C(=O)Nn2c(SCC(=O)NCc3ccco3)nc3ccccc3c2=O)cc1	RORa inhibitor 59
NCCCCCc1nnc(SCc2ccccc2Cl)o1	RORa inhibitor 57
CCc1ccc(NC2=NC(C(=O)NC3CCCCC3)CC(=O)N2)cc1 (configuration not stated)	none
Cc1ccccc1C(=O)/C=C1\NC(=O)CS1	none
CCOC(=O)N1CCN(C(=O)CSc2nnc(Cc3ccccc3)o2)CC1	none
O=S1(=O)C=C(Sc2nc3ccccc3s2)c2ccccc21	RORa inhibitor 88.1
N#Cc1c(NC(=O)CSc2nc(N)cc(=O)[nH]2)sc2c1CCCCCC2	RORa inhibitor 52
Cc1nn(Cc2nc(-c3cccs3)no2)c(C)c1Br	none
COc1cc(C(=S)N2CCCCC2)ccc1OCC(=O)N1CCCC1	none
COc1ccc(CCNC(=O)CSc2nc(-c3ccco3)cc(C(F)(F)F)n2)cc1OC	none
C=CCSc1nncn1/N=C/c1ccc(OC)cc1	none
O=C1C2C3C=CC(C3)C2C(=O)N1c1ccc(-c2nc3ccccc3o2)cc1 (configuration not stated)	none
Cc1ccc(NC(=O)NC2(C(=O)NCc3ccco3)CCCCC2)cc1	none
O=C(CSc1nc2sc3c(c2c(=O)[nH]1)CCCC3)NCCO	none
O=C(/C=C\Nc1ccccn1)c1ccc(Cl)cc1	RORa inhibitor 64
COc1ccc2nc(NCc3ccccc3)[nH]c2c1	none
COc1ccccc1NC(=O)COc1ccc(/C=N/n2cnnc2)cc1OC	none
CNc1nc(C)nc(-c2ccccc2O)n1	none
O=C(CSC1=NCCS1)Nc1ccnc2ccccc12	RORa inhibitor 73
CSCCC(NC=C1C(=O)OC(C)(C)OC1=O)C(=O)O (configuration not stated)	none
CCOC(=O)c1ccccc1NC(=O)CSc1nnnn1C1CCCCC1	none
CCCCN(C)C(=O)C1CCC(=O)N(c2cc(OC)c(OC)c(OC)c2)C1c1ccc(OC)cc1 (configuration not stated)	none
CCc1ccc(-c2nc(CSCC(=O)NCCCN3CCCC3=O)c(C)o2)cc1	RORa inhibitor 74
Cc1nn(-c2nc3ccccc3s2)c(C)c1Oc1ccccc1O	none
CC(C)c1ccc(C(=O)CSc2ncn[nH]2)cc1	none
O=C1CCCN1CC(CN1CCOCC1)Sc1nc2ccccc2c(=O)n1-c1ccccc1 (configuration not stated)	none
Cc1cc(N2CCCCC2)n2ncc(-c3ccc(Cl)cc3)c2n1	none
CN(C)S(=O)(=O)n1cnc(-c2ccccc2)c1-c1ccccc1	none
COc1ccc(CNC(=O)c2cc3c(C)nc4ccccc4c3o2)c(OC)c1	RORa inhibitor 55
COc1ccc(S(=O)(=O)Nc2nnc(C(C)(C)C)s2)cc1	none
CSCC[C@H](NC(=O)OC(C)(C)C)C(=O)N1CCC(C(=O)N[C@H](C(=O)O)C(C)C)CC1	none
COc1ccccc1N1CCN(C(=O)c2cccc(N3C(=O)NC4CC3(C)Oc3ccccc34)c2)CC1 (configuration not stated)	none
CCOC(=O)c1oc2ccccc2c1NC(=O)c1cc(OC)cc(OC)c1	none
COc1ccc(-n2nnc3c(SCC(=O)NCc4ccco4)ncnc32)cc1	none
Cc1[nH]c2ccc(-c3nnc(SCC(=O)c4ccccc4F)o3)cc2c1C	none
Cc1csc(NC(=O)CSc2nnc(-c3ccoc3C)o2)n1	none
COc1cccc2c1C(=O)c1c(O)c3c(c(O)c1C2=O)C[C@@](O)(C(=O)CO)C[C@@H]3O[C@H]1C[C@H](N)[C@H](O)[C@H](C)O1	RORa inhibitor 63
CC(Sc1ccc2ccccc2n1)C(=O)O (configuration not stated)	none
COc1cc(OC)cc(-c2cc3nc(C)c(CCC(=O)O)c(C)n3n2)c1	RORa inhibitor 77
CCOC(=O)C1=C2N(C)c3ccccc3N2CCC1=O	none
O=C(CCN1c2ccccc2Sc2ccccc21)OCC(=O)N1CCN(C(=O)c2ccco2)CC1	none
CC1CCCN(c2ncnc3c2cnn3-c2ccc(Cl)cc2)C1 (configuration not stated)	RORa inhibitor 84
Cc1ccc(-c2nnc(SCC(=O)Nc3ccccc3F)o2)cc1	RORa inhibitor 63
COc1ccc(NC(=O)CCCC2=NS(=O)(=O)c3ccccc3N2)cc1	none
Cc1cc(-c2nnco2)c(C)n1-c1ccccc1	none
COc1ccc(-c2nc(CS(=O)CC(=O)NCc3ccco3)c(C)o2)cc1 (configuration not stated)	none
CC1Cc2nc(SCC(=O)OCc3ccccc3)n(C)c(=O)c2S1 (configuration not stated)	none
Cc1nc2sccn2c1-c1csc(NCc2ccccc2)n1	RORa inhibitor 63
CCS(=O)(=O)N1CCC(C(=O)NCCCN2CCCC2)CC1	none
O=c1[nH]c(CN2CCN(Cc3ccc4c(c3)OCO4)CC2)nc2sc3c(c12)CCC3	none
